ChEMBL document CHEMBL1154181 (J Med Chem, 2009)

Key:
[1] = system: Mus musculus; assay: (§1) Antinociceptive activity against radiant heat-induced nociception in po dosed CD1 mouse assessed as increase in tail withdrawal latency measured after 15 to 120 mins postdose by tail flick test in presence of 50 mg/kg, ip GABAB receptor antagonist CGP-35348 administered 30 mins before compound infusion; type: functional
Procedure, shortened: (§2)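 Antagonist given ip 30 min before oral dosing (naloxone 1, mecamylamine 2, yohimbine 2, CGP 35348 50 mg/kg). Tail flick with radiant heat at the tail tip, cut-off 15 s; latencies at 15–120 min converted to %MPE. Peak-time quantal response (≥50% MPE); ED50 from at least four groups of six male CD-1 mice.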

[2] = system: Mus musculus; assay: Antinociceptive activity against thermal nociception in po dosed CD1 mouse assessed as latency period to elicit jumping or hind paw licking at 1 mg/kg, po measured after 15 to 90 mins postdose by hot plate method; type: functional
Procedure, shortened: (§3)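 Male CD-1 mice (25–30 g), dosed orally at 1 mg/kg. Tail flick: radiant heat focused 3–4 cm from the tail tip, cut-off 15 s at 15 V. Hot plate: 48.5 ± 0.1 °C, licking, paw jerk or jump, cut-off 60 s. Baseline is the mean of three readings 15 min apart. Latency followed to 120 min (tail) or 90 min (plate); data as %MPE.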

[3] = system: Mus musculus; assay: (§4) Antinociceptive activity against thermal nociception in po dosed CD1 mouse assessed as increase in latency period to elicit jumping or hind paw licking measured after 15 to 90 mins postdose by hot plate method in presence of 50 mg/kg, ip GABAB receptor antagonist CGP 35348 administered 30 mins before compound infusion; type: functional
Procedure, shortened: (§5)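 Antagonist given ip 30 min before oral dosing (naloxone 1, mecamylamine 2, yohimbine 2, CGP 35348 50 mg/kg). Hot plate at 48.5 ± 0.1 °C inside a cylinder, cut-off 60 s; latencies at 15–90 min as %MPE. Peak-time quantal response (≥50% MPE); ED50 from at least four groups of six male CD-1 mice.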

[4] = target: T1, Alpha-1B adrenergic receptor (Rattus norvegicus) (UniProt P15823); conditions: Wistar, Liver, Membrane, 10 uM
T1 sequence (whole entry): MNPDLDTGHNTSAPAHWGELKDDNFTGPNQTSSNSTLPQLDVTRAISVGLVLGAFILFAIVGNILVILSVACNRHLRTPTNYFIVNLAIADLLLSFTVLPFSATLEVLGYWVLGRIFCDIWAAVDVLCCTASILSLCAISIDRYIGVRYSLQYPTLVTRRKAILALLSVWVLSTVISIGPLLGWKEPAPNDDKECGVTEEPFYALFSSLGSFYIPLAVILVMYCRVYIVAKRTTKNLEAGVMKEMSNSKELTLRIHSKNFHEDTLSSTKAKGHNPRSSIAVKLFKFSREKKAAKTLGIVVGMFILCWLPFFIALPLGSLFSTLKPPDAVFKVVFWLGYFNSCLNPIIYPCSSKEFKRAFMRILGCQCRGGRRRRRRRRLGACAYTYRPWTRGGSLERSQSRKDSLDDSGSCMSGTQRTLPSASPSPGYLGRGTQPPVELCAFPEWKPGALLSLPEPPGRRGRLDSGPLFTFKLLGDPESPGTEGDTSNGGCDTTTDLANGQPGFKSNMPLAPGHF

[5] = system: Mus musculus; assay: Antinociceptive activity against radiant heat-induced nociception in icv dosed CD1 mouse assessed as increase in tail withdrawal latency measured after 15 to 120 mins postdose by tail flick test; type: functional
Procedure, shortened: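 Male CD-1 mice anesthetized with ketamine-xylazine (80 + 10 mg/kg ip). Dosed into the right lateral ventricle (+2 mm ML, −0.3 mm AP to bregma, 2 mm depth). Tail flick with radiant heat, cut-off 15 s. Latency read at 15–120 min as %MPE.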

[6] = system: Mus musculus; assay: as §4, with “1” for “50”, “opioid” for “GABAB”, “naloxone hydrochloride” for “CGP 35348”; type: functional; procedure, shortened: as §5
[7] = target: T2, Alpha-2A adrenergic receptor (Homo sapiens) (UniProt P08913); assay: Inhibition of [3H][…] binding to human recombinant adrenergic alpha2A receptor expressed in insect Sf9 cells at 10 uM after 60 mins
T2 sequence (whole entry): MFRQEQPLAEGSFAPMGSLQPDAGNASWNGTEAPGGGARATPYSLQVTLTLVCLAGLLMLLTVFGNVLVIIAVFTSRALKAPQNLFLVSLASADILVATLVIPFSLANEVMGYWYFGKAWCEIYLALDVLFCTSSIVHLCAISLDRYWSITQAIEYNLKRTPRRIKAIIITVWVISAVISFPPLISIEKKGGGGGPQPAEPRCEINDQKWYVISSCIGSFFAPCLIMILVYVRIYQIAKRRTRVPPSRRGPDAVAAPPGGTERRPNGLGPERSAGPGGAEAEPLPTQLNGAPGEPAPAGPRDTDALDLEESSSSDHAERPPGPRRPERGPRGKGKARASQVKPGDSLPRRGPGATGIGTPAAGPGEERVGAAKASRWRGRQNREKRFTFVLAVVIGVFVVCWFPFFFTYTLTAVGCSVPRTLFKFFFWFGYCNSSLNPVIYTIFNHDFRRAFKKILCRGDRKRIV
Procedure, shortened: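 Sf9 membranes expressing human recombinant α2A, with 1 nM [3H]-MK-912. Nonspecific binding defined by 10 μM WB-4101. Buffer 50 mM Tris-HCl pH 7.4, 12.5 mM MgCl2, 2 mM EDTA. Incubated 60 min at 25 °C, then filtered and counted by scintillation. Duplicate; 1% DMSO final.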

[8] = system: Mus musculus; assay: Antinociceptive activity against radiant heat-induced nociception in CD1 mouse assessed as tail withdrawal latency at 1 mg/kg, po measured after 15 to 120 mins postdose by tail flick test; type: functional; procedure, shortened: as §3
[9] = system: Mus musculus; assay: as §4, with “2” for “50”, “alpha-2-adrenergic” for “GABAB”, “yohimbine hydrochloride” for “CGP 35348”; type: functional; procedure, shortened: as §5
[10] = system: Mus musculus; assay: Antinociceptive activity in sc dosed mouse assessed as reduction in number of noxious stimulus-induced writhes; type: functional
[11] = target: T3, Alpha-1A adrenergic receptor (Rattus norvegicus, UniProt P43140); assay: Displacement of [3H]prazosin from adrenergic alpha1A receptor in Wistar rat submaxillary gland after 60 mins; type: tissue-based
T3 sequence (P43140 whole entry): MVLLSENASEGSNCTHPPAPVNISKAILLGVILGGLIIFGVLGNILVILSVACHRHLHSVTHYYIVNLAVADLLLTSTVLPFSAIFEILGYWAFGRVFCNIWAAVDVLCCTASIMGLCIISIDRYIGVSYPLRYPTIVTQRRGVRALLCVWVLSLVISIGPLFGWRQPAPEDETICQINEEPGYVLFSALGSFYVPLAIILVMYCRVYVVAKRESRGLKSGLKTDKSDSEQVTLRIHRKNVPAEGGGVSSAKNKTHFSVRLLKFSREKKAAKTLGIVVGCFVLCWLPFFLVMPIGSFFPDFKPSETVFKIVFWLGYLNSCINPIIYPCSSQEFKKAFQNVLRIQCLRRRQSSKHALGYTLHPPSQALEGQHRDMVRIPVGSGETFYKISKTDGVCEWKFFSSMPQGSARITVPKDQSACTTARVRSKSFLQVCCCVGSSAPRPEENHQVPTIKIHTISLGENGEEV

[12] = system: Mus musculus; assay: as §1, with “1” for “50”, “opioid” for “GABAB”, “naloxone hydrochloride” for “CGP-35348”; type: functional; procedure, shortened: as §2

In the case of `C=Cc1c(C)nn(CCCN2CCN(c3ccc(C)cc3)CC2)c(=O)c1N`, the ED50 [1] is reported as 0.5 mg/kg, the Activity [2] is reported as 30 min and the ED50 [3] is reported as 0.6 mg/kg. For the same compound, the Emax [4] was 99%, the ED50 [5] was 3.5 µg and the ED50 [6] was 1.1 mg/kg. It also gave an Emax [7] of 100%, an Activity [8] of 30 min and an ED50 [9] of 8.6 mg/kg. It also gave an ED50 [10] of 2.5 mg/kg, an IC50 [11] of 56 nM and an ED50 [12] of 1.2 mg/kg.
